Legend:
Gastric mucosa = assay: Inhibition of lipid peroxidation assessed as malondialdehyde level per 100 mg of gastric mucosa isolated from albino rat at dose 30 mg/kg, po
Mus musculus = assay: Analgesic activity in albino mouse inhibition of acetic acid-induced writhing response at 10 mg/kg, po; assay type: functional; parameters: scale not given: the % may be the effect or the level left
Rattus norvegicus [1] = assay: Gastrointestinal toxicity in albino rat assessed as ulcerogenic indicates at dose 30 mg/kg, po; conditions: in vivo
Rattus norvegicus [2] = assay: Antiinflammatory activity in rat assessed as inhibition of carrageenan-induced paw edema at 10 mg/kg, po; assay type: functional
Procedure, shortened: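 Rats, six per group, received the drug suspended in 1% CMC orally 30 min before carrageenan; one group served as control. Carrageenan was given as 0.05 mL of 1% w/v in 0.9% saline under the plantar aponeurosis of the right hind paw.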

[3] = biological target: T1, Prostaglandin G/H synthase 1 (Ovis aries, UniProt P05979); assay: Inhibition of ovine COX1 by enzyme-immuno assay
T1 sequence (P05979 whole entry): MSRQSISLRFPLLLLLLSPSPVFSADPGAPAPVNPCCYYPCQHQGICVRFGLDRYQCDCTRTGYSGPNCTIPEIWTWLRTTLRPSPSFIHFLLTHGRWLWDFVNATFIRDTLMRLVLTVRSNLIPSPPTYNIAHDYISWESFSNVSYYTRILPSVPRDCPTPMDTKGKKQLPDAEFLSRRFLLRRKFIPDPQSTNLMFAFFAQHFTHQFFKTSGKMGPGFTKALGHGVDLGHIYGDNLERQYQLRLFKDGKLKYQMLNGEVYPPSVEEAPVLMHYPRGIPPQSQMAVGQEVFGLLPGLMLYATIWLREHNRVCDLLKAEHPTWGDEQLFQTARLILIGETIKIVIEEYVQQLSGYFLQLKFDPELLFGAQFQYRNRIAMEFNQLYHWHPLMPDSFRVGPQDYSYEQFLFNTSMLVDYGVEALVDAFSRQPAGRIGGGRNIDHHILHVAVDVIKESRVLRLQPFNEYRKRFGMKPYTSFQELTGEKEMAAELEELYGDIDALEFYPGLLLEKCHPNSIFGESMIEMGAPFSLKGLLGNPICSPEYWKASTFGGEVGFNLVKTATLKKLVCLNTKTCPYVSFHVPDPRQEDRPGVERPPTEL

| Structure (SMILES) | MDA content at 30 mg/kg (Gastric mucosa) [nmol MDA/100 mg tissue] | Activity (Mus musculus) [%] | UI (Rattus norvegicus [1]) | inhibition in vivo at 10 mg/kg (Rattus norvegicus [2]) [%] | IC50 [3] [µM] |
| --- | --- | --- | --- | --- | --- |
| CC(=O)Oc1ccccc1-c1nnc(CCC(=O)c2ccc(-c3ccccc3)cc2)o1 | 5.8 | 56.3 | 0.7 | 43.7 |  |
| Cc1ccc(-c2nnc(CCC(=O)c3ccc(-c4ccccc4)cc3)o2)cc1 | 5.8 | 45.1 | 0.5 | 50 |  |
| COc1ccc(-c2nnc(CCC(=O)c3ccc(-c4ccccc4)cc3)o2)cc1OC | 4.9 | 57.3 |  | 62.5 | 54.1 |
| O=C(CCc1nnc(-c2ccccc2)o1)c1ccc(-c2ccccc2)cc1 | 4.3 | 51.3 | 0.4 | 43.7 |  |
| O=C(CCc1nnc(-c2ccccc2Cl)o1)c1ccc(-c2ccccc2)cc1 | 5.7 | 66.1 | 0.5 | 46.8 |  |
| O=C(CCc1nnc(-c2ccc(Cl)cc2)o1)c1ccc(-c2ccccc2)cc1 | 5.8 | 61.9 | 0.6 | 53.1 |  |
| O=C(CCc1nnc(Cc2ccccc2)o1)c1ccc(-c2ccccc2)cc1 | 5.8 | 54.1 | 0.5 | 50 |  |
| O=C(CCc1nnc(COc2ccccc2)o1)c1ccc(-c2ccccc2)cc1 | 5.8 | 55.8 | 0.6 | 53.1 |  |
| COc1ccc(-c2nnc(CCC(=O)c3ccc(-c4ccccc4)cc3)o2)cc1 | 6.1 | 51.3 |  | 59.4 | 52.3 |
| O=C(CCc1nnc(-c2ccc(F)cc2)o1)c1ccc(-c2ccccc2)cc1 | 4.6 | 72.5 | 0.6 | 53.1 |  |
| O=C(CCc1nnc(COc2ccc3ccccc3c2)o1)c1ccc(-c2ccccc2)cc1 | 5.9 | 68.6 |  | 59.4 | 48.4 |
| O=C(CCc1nnc(-c2ccc([N+](=O)[O-])cc2)o1)c1ccc(-c2ccccc2)cc1 | 4.3 | 45.8 |  | 56.2 | 42.6 |
| O=C(O)Cc1ccccc1Nc1c(Cl)cccc1Cl [DICLOFENAC] | 8.9 | 70.3 |  | 65.6 |  |
| O=C(O)CCC(=O)c1ccc(-c2ccccc2)cc1 [FENBUFEN] | 6.8 | 54.1 |  | 56.3 | 3.9 |

From ChEMBL document CHEMBL1153620 (Eur J Med Chem, 2009)
